Assay outcomes deposited in PubChem by The Scripps Research Institute Molecular Screening Center.
Shown are actives, neighbours in structure and some others; about 2% of the full set was active somewhere.
M1 antag: blocks human M1 muscarinic receptor; P11229; CHO-K1 hM1, Fluo-8 calcium fluorescence, ACh EC80 antagonist; inhibition, % at 3 µM; 1.3% of 360,000 active; AID 588852;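 active = percent inhibition above its own plate's cutoff, namely the mean of that plate's compound wells plus 3 SD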;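 also: peak over basal fluorescence ratio during 140 s after agonist addition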
M5 ag: CHRM5 agonism in calcium assay. P08912. CHO-K1 hM5 cells, Fluo-8 calcium fluorescence; 0% DMSO wells, 100% maximal acetylcholine response. activation, % at 3 µM. 0.19% of 360,000 active. AID 624037;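 active = activation above the run's mean over test compounds plus 3 SD, cut at about 23% in these data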;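 also: signal is peak over basal fluorescence ratio across the kinetic read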
Target sequence (P08912 whole entry, looked up): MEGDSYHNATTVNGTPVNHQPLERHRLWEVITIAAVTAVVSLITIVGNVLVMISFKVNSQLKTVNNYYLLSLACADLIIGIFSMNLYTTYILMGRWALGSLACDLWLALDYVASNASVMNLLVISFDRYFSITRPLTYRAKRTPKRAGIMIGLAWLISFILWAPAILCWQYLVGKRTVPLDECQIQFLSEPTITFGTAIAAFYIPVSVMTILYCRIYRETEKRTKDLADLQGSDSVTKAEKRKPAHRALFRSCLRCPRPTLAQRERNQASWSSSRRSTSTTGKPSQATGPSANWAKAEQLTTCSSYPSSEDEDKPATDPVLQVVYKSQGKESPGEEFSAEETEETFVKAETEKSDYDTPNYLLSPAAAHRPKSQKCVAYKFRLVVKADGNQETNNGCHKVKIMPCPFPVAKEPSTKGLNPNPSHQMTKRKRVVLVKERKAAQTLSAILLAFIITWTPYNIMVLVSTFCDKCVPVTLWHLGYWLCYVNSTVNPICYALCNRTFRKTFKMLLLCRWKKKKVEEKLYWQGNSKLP
CHRM5 PAM: positive allosteric modulators of human muscarinic M5 receptor; P08912; CHO-K1 hM5, Fluo-8 calcium, ACh EC20 PAM; 0% = ACh EC20, 100% = ACh EC100; activation, % at 3 µM; 0.3% of 360,000 active;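 active = activation above the run cutoff, the mean activation of all test compounds plus 3 SD, cut at about 18% in these data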
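Assay system: CHO-K1 hM5 cells / Incubation: Fluo-8 loading 80 min at 37 °C plus 30 min room temperature / Technique: Fluo-8 calcium dye fluorescence, kinetic read / Repeats: single replicate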
M5 antag: CHRM5 antagonism in calcium assay; CHO-hM5 cells, Fluo-8 calcium fluorescence, ACh EC80; inhibition, % at 3 µM; 0.59% of 360,000 active;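 active = inhibition above a per-plate cutoff, the mean of that plate's test compounds plus 3 SD, cut at about 27% in these data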
CHRM1 agonist: agonists of human M1 muscarinic receptor; P11229; CHO-K1 hM1, Fluo-8 calcium fluorescence, agonist mode; 0% DMSO, 100% acetylcholine EC100; activation, % at 3 µM; 0.33% of 360,000 active; AID 588814;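 active = activation above the run's mean compound activation plus 3 SD, cut at about 16% in these data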;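 also: peak over basal fluorescence ratio within a 140 s kinetic read after compound addition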
M1 PAM: potentiates human M1 receptor response to acetylcholine | CHO-K1 hM1, Fluo-8 calcium fluorescence, ACh EC20; 0% = ACh EC20, 100% = maximal ACh | activation, % at 3 µM | 0.088% of 360,000 active | AID 588819; in the data active = activation above about 19%, passing the limit was not always enough
A number is an active result; – = inactive; · = no result shown.

SMILES | M1 antag | M5 ag | CHRM5 PAM | M5 antag | CHRM1 agonist | M1 PAM
O=C(Cc1ccc(F)cc1)Nc1nc(-c2ccc(F)cc2)cs1 | 35 | – | – | – | – | –
COC(=O)c1ccc(CSc2nc3ccccc3c(=O)n2CC(C)C)o1 | – | – | – | – | – | –
O=C(COc1ccc(Br)cc1CO)Nc1ccc(S(=O)(=O)N2CCCC2)cc1 | 58 | – | – | – | – | –
O=[N+]([O-])c1cc(S(=O)(=O)NCCN2CCOCC2)ccc1Sc1nnnn1-c1ccccc1 | 62 | – | – | – | – | –
COc1ccc(CN(C)C(=O)/C=C/[C@H]2O[C@@H](n3cc(C)c(=O)[nH]c3=O)C[C@@H]2O)cc1OC | – | – | – | – | – | –
CCOC(=O)/C=c1\s/c(=C(\C#N)C(=O)NC)n(-c2ccccc2)c1=O | – | – | 23 | – | – | –
O=C(NCc1ccccn1)c1ccc(OC2CCN(Cc3ccc(F)cc3F)CC2)cc1 | – | – | – | – | – | –
COc1ccc(C(Cl)=C(C=O)c2ccc(OC)c(OC)c2)cc1OC | – | – | – | – | 18 | –
CCOC(=O)C1(Cc2ccc(Cl)cc2)CCN(C(C)Cc2ccc(O)c(OC)c2)CC1 (centres undefined) | 39.4 | – | – | 30.3 | – | –
COCCN(CCOC)CC(O)COC(c1ccccc1)c1ccccc1 (centres undefined) | – | – | – | – | – | –
CCCN1C(=O)c2cccc3c(N4CCCCC4)ccc(c23)C1=O | – | – | – | – | – | –
CCCc1cc(=O)[nH]c(SCC(=O)N(C)CC(=O)Nc2ccc(F)cc2)n1 | – | – | – | – | – | –
COC(=O)C[C@H]1CC[C@H](NC(=O)c2ccc(F)cc2)[C@@H](CO)O1 | · | – | – | – | · | ·
COc1ccc(C(=O)c2cn(-c3cccc(Br)c3)nc2C(C)=O)cc1 | – | – | – | – | – | –
COc1ccccc1/C=C/CN1CCCC(CCC(=O)NCc2ccc(F)c(F)c2)C1 (centres undefined) | – | – | – | – | – | –
CC1CN(c2nc3c(c(=O)n(C)c(=O)n3C)n2Cc2c(F)cccc2Cl)CC(C)O1 (centres undefined) | – | – | – | – | 18.4 | –
Cn1c(=O)[nH]c(=O)c2c1nc(N1CCN(Cc3ccccc3)CC1)n2CCCc1ccccc1 | – | – | – | – | – | –
CC(C)C[C@@H]1COc2cc(N3CCSCC3)ccc2S(=O)(=O)N1 | · | – | – | – | · | ·
COc1ccc(CN(C)C(=O)C(Cc2ccccc2)NC(=O)c2ccccc2)cc1F (centres undefined) | 42 | – | – | – | – | –
CCCCNC(=O)c1nc(-c2ccncc2)oc1-c1ccccc1 | – | – | – | – | – | –
CCN1CCN(c2ccc(NC(=O)CCc3c(C)nc4c(-c5ccc(F)cc5)c(C)nn4c3C)cc2)CC1 | 34 | – | – | – | – | –
COc1ccc(CC(=O)NCC2CCCN(Cc3ccc(OC(F)(F)F)cc3)C2)cc1 (centres undefined) | – | – | – | – | – | –
CCCCNc1ccc2c3c(cccc13)C(=O)N(CCCC)C2=O | 90 | 591 | – | 97 | 296 | –
CCOC(=O)[C@]12CCC=C1N(Cc1ccc(Cl)cc1Cl)C(=O)[C@H](CC(=O)NCc1ccccc1)C2 | · | – | – | – | · | ·
O=C(C1CCCCC1)N1C[C@@H](O)[C@H](n2cc(-c3ccc(F)cc3)nn2)C[C@@H]1c1ccc(Cl)cc1 | – | – | – | – | – | –
SMILES | M1 antag | M5 ag | CHRM5 PAM | M5 antag | CHRM1 agonist | M1 PAM
CCCCCCCCCCCCCCCC[N+](C)(C)CCl | 43 | – | – | 29 | – | –
CCCCn1c2c(c(=N)c3c1CCC3)CCC2 | – | – | – | – | – | –
O=c1c2cn(Cc3ccccc3)c3ccccc3c-2nn1Cc1ccc(F)cc1Cl | – | – | – | – | 20 | 31
COc1ccccc1Cc1c(-c2ccc(C#N)cc2)nc2c(C)cc(Br)cn12 | – | – | – | – | – | –
Cc1cc(C)c(OCC(=O)Nc2ccccc2N2CCOCC2)c(C)c1 | – | 28 | – | – | 18 | –
COc1cccc(Nc2ncccc2C(=O)Nc2ccccc2)c1 | – | – | 19 | – | – | –
O=C(Oc1coc(CSc2ncccn2)cc1=O)c1ccc(Br)o1 | – | – | – | – | – | –
O=C(NCCCn1ccnc1)C1c2ccccc2Oc2ccccc21 | 23.6 | – | – | – | – | –
C#CCOCCOCCOCCNc1nc(N2CCN(C(=O)CCCCCCCCCCNC(=O)[C@H]([C@@H](C)CC)n3cc(CCCCCN)nn3)CC2)nc(N2CCN(C(=O)CCCCCCCCCCNC(=O)[C@H](CCCCN)n3cc(CCCC(=O)O)nn3)CC2)n1 | – | – | – | – | 18 | –
CCn1nnnc1SCC(=O)Nc1ccc(OCc2ccccc2)cc1 | – | – | 34 | – | – | –
COC(=O)c1ccc(CN2CCCC(CCC(=O)NCc3ccc(C)o3)C2)cc1 (centres undefined) | 87 | – | – | – | 53 | –
C[C@H](CO)N1C[C@H](C)[C@@H](CN(C)S(=O)(=O)c2ccccc2)OCc2cn(nn2)CCCC1=O | 24.4 | – | – | – | – | –
CN(C)CCCN1C(=O)c2cccc3c(Br)ccc(c23)C1=O | – | – | – | – | – | –
CC1=NOC(=O)/C1=C/c1ccc(-c2ccc(Cl)cc2)o1 | – | – | – | – | – | –
CCCCOc1cccc(C(=O)Nc2ccc(N3CCN(CC)CC3)cc2)c1 | 75 | – | – | 39 | – | –
COc1ccc(CCNC(=O)c2ccccc2NC(=O)CN2CCN(c3ccccc3O)CC2)cc1 | 28 | – | – | – | – | –
O=C1C(SCCO)=C(SCCO)C(=O)c2ccccc21 | – | – | – | 38 | – | –
CCN(c1ccccc1)S(=O)(=O)c1ccc(Cl)c(NC(=O)CSc2nc(N)cc(=O)[nH]2)c1 | – | – | – | – | – | –
O=C(CCN=C1NS(=O)(=O)c2ccccc21)OCc1nnc(-c2ccc([N+](=O)[O-])cc2)o1 | – | – | – | – | – | –
CCN1CCN(C(=O)c2ccccc2N(Cc2ccccc2)S(C)(=O)=O)CC1 | – | – | – | – | – | –
CCCCCC[N+](C)(C)CCSSCC[N+](C)(C)CCCCCC | – | – | – | – | – | –
